Data as given in article PMC4633019 (Journal of natural products, 2015).
≈ marks a conversion by molar mass, not a printed value. Where a SMILES comes first, the peptide text is derived from it. [ ]: non-standard residue; d: D form. The star is where a group is joined. Sta = CC(C)C[C@H](N)[C@@H](O)CC(=O)O; Isovaleryl = CC(C)CC(=O)*

Experiments:
[1] = system: Plasmodium falciparum (cp250, Dd2, HB3, 7G8, GB4 lines); assay: SYBR Green DNA-staining parasite viability assay; type: cell-based
Method in brief: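 Infected RBCs (0.3% parasitemia, 2.5% hematocrit final) in culture medium received pin-transferred test compound. Incubated 72 h at 37 °C in humidified 5% CO2. Lysis buffer was then added (20 mM Tris-HCl, 10 mM EDTA, 0.16% saponin, 1.6% Triton-X, 10× SYBR Green I), followed by overnight incubation at 22–24 °C in the dark. Fluorescence was read at 485/535 nm. Controls: artemisinin and mefloquine as positive, DMSO as negative.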

[2] = system: P. falciparum plasmepsins (aspartyl protease activity of Pf extracts); assay: Plasmepsin protease assay with P. falciparum extract and FRET peptide substrate; type: biochemical, Plasmodium falciparum; conditions: freshly prepared P. falciparum extracts
HEK293 cells = assay: Mammalian cell viability assay; type: cell-based, human; conditions: up to highest tested concentrations
Method in brief: (§1)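 Viability was read with Cell TiterGlo reagent, used according to the manufacturer's instructions, in 1536-well format with a plate-imager read-out. The same procedure was applied to human RBCs.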

HepG2 cells = assay: Mammalian cell viability assay; type: cell-based, human; conditions: up to highest tested concentrations
Method in brief: as §1

Jurkat cells = conditions: cited from earlier work

Row | Compound | toxicity to HEK293 cells (in words) (HEK293 cells) | toxicity to HepG2 cells (in words) (HepG2 cells) | EC50 (cytotoxicity) (Jurkat cells) | other results
1 | COCC(=O)N[C@@H](C(=O)N1N=CCC[C@H]1C(=O)N[C@@H](Cc1ccccc1)[C@@H](O)[C@H](C)C(=O)N[C@H]1CCN(C(N)=O)C1=O)[C@H](O)C(C)C [actinoramide D] | – | – | – | decrease in potency (vs actinoramide A) ([1]; depending on the parasite strain): 6–20 fold
2 | CC(C)CC(=O)N[C@H](C(=O)N[C@H](C(=O)N[C@@H](CC(C)C)[C@@H](O)CC(=O)N[C@@H](C)C(=O)N[C@@H](CC(C)C)[C@@H](O)CC(=O)O)C(C)C)C(C)C [pepstatin] (Isovaleryl-VV[Sta]A[Sta]-OH) | – | – | – | inhibition of aspartyl protease (plasmepsin) activity (in words) [2]: potently inhibited
3 | COCC(=O)N[C@@H](C(=O)N1NCCC[C@H]1C(=O)N[C@@H](Cc1ccccc1)[C@@H](O)[C@H](C)C(=O)N[C@@H]1CCN(C(N)=O)C1=O)[C@H](O)C(C)C [25-epi-actinoramide A] | no toxicity | no toxicity | – | –
4 | COCC(=O)N[C@@H](C(=O)N1NCCC[C@H]1C(=O)N[C@@H](Cc1ccccc1)[C@@H](O)[C@H](C)C(=O)N[C@H]1CCC(=O)NC1=O)[C@H](O)C(C)C [padanamide B, reference compound] | – | – | ~20 mg/L (≈ 30.9 µM) | –
5 | COCC(=O)N[C@@H](C(=O)N1NCCC[C@H]1C(=O)N[C@@H](Cc1ccccc1)[C@@H](O)[C@H](C)C(=O)NC1CNC(=O)NC1=O)[C@H](O)C(C)C (stereo partly drawn) [Actinoramide F, actinoramide F] | – | – | – | antimalarial activity (in words) [1]: no antimalarial activity
6 | COCC(=O)N[C@@H](C(=O)N1NCCC[C@H]1C(=O)N[C@@H](Cc1ccccc1)[C@@H](O)[C@H](C)C(=O)N[C@H]1CCN(C(N)=O)C1=O)[C@H](O)C(C)C [actinoramide A] | no toxicity | no toxicity | ≈ 60 μg/mL | –
